Each compound was assayed against Estrogen receptor beta (Homo sapiens) (UniProt Q92731) (assay: Activation of human estrogen receptor beta expressed in HEK293 cells at 10 uM in presence of ICI-182781 beta-galactosidase reporter gene assay relative to control).
Type: cell-based
Summary of the method: (§1)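 Antagonism format: transfection as for the agonist assay (ERα or ERβ vector, ERE2-TATA-LUC, pCMVβ; 4 h). Medium then contained 10 µM compound plus 1000 nM ICI-182,780 or vehicle for 24 h. β-Gal-normalized luciferase given as fold activation relative to vehicle. Means ± SEM of ≥3 independent transfections.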

Sequence of Estrogen receptor beta (Homo sapiens) (Q92731 whole entry): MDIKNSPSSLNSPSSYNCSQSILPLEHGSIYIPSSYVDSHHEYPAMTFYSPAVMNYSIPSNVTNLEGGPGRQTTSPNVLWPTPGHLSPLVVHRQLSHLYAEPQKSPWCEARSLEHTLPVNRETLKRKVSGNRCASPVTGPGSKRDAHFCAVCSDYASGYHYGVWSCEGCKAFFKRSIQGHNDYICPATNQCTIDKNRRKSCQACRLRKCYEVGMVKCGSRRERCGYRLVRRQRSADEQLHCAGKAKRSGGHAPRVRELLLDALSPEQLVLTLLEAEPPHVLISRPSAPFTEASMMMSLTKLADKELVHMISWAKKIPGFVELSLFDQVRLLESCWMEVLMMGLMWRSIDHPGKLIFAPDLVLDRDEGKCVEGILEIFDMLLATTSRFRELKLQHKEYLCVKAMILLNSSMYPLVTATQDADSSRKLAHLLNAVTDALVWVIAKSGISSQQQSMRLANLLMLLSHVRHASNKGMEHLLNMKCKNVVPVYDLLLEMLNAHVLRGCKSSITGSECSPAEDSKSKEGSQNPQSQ

Row | SMILES | Activity
1 | COC(CC(=O)Cc1ccccc1)Cc1ccc2ccccc2c1 (racemic) | 0.7

Each compound was assayed against Estrogen receptor beta (Homo sapiens) (UniProt Q92731) (assay: Activation of human estrogen receptor beta expressed in HEK293 cells at 10 uM beta-galactosidase reporter gene assay relative to control).
Type: cell-based
Summary of the method: (§2)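 Luciferase reporter in transiently transfected HEK293 cells. Cells received 5 ng ERα or ERβ vector, ERE2-TATA luciferase reporter and pCMVβ by calcium phosphate for 4 h. Compound at 10 µM for 24 h in phenol-free medium with delipidated serum. β-Gal-normalized luciferase expressed as fold activation over vehicle (0.1% v/v). Means ± SEM of ≥3 transfections.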

Row | SMILES | Activity
2 | COC(CC(=O)Cc1ccccc1)Cc1ccc2ccccc2c1 (racemic) | 4.2

Each compound was assayed against T1, Estrogen receptor (Homo sapiens) (UniProt P03372) (assay: Activation of human estrogen receptor alpha expressed in HEK293 cells at 10 uM in presence of ICI-182780 beta-galactosidase reporter gene assay relative to control).
T1 sequence (whole entry): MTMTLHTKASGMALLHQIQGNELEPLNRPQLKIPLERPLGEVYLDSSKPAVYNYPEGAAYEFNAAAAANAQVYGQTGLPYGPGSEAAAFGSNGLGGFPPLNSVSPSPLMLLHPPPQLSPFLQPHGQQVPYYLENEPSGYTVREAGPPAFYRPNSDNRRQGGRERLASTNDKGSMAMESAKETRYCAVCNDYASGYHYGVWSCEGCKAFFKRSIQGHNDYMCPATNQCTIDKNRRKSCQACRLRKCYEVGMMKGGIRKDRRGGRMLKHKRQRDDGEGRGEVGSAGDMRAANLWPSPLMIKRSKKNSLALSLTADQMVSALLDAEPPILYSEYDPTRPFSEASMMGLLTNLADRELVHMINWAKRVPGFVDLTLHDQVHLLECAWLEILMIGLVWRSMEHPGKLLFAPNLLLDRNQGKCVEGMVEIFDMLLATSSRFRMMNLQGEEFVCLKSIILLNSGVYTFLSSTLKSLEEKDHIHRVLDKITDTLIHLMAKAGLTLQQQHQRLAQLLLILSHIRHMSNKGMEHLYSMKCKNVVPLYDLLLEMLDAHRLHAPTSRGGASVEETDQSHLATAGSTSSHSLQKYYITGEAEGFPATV
Type: cell-based
Summary of the method: as §1

Row | SMILES | Activity
3 | COC(CC(=O)Cc1cccc2ccccc12)Cc1cccc2ccccc12 (single isomer, unassigned; 64b) | 1.1
4 | O=C(CCc1ccccc1)CC(=O)Cc1ccccc1 | 1
5 | COC(CC(=O)Cc1ccccc1)Cc1ccc2ccccc2c1 (racemic) | 1.6
6 | c1ccc(CCC2=NOC(CCc3ccccc3)C2)cc1 (single isomer, unassigned; 18b) | 1

Each compound was assayed against T1, Estrogen receptor (Homo sapiens) (assay: Activation of human estrogen receptor alpha expressed in HEK293 cells at 10 uM beta-galactosidase reporter gene assay relative to control).
Type: cell-based
Summary of the method: as §2

Row | SMILES | Activity
7 | COC(CC(=O)Cc1cccc2ccccc12)Cc1cccc2ccccc12 (single isomer, unassigned; 64b) | 26.1
8 | O=C(CCc1ccccc1)CC(=O)Cc1ccccc1 | 8.7
9 | COC(CC(=O)Cc1ccccc1)Cc1ccc2ccccc2c1 (racemic) | 22.9
10 | c1ccc(CCC2=NOC(CCc3ccccc3)C2)cc1 (single isomer, unassigned; 18b) | 126

What follows are compounds tested against T1, Estrogen receptor (Homo sapiens) (assay: Activation of human estrogen receptor alpha expressed in HEK293 cells at 10 uM by beta-galactosidase reporter gene assay relative to 3,17 beta-estradiol).
Type: cell-based
Summary of the method: (§3)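 HEK293 cells seeded a day ahead in phenol-free DMEM with 5% delipidated FBS. Calcium phosphate transfection for 4 h with 5 ng ERα or ERβ expression vector, 75 ng pERE2TATA-LUC reporter and 20 ng pCMVβ control. Test compound at 10 µM (vehicle 0.1% v/v) for 24 h. Luciferase normalized to β-galactosidase. Activity = 100% × (test − vehicle)/(10 nM E2 − vehicle). Mean of ≥3 independent transfections.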

Row | SMILES | Activity [%]
11 | COC(CC(=O)Cc1cccc2ccccc12)Cc1cccc2ccccc12 (single isomer, unassigned; 64b) | 23.9
12 | O=C(CCc1ccccc1)CC(=O)Cc1ccccc1 | 24.3
13 | COC(CC(=O)Cc1ccccc1)Cc1ccc2ccccc2c1 (racemic) | 48.1
14 | O=C(CCc1ccccc1)CC(O)Cc1ccccc1 (stereo not given) | 12.8
15 | O=C(CC(=O)Cc1ccccc1)Cc1ccccc1 | 4.3
16 | Oc1ccc(CCC2=NOC(Cc3ccc(F)cc3)C2)cc1 (single isomer, unassigned) | 77.8
17 | CS(C)=C(C(=O)Cc1ccccc1)C(=O)Cc1ccccc1 | 0.5
18 | c1ccc(CCC2=NOC(Cc3ccc4ccccc4c3)C2)cc1 (single isomer, unassigned; 53b) | 13
19 | Oc1ccc(CC2CC(CCc3ccccc3O)=NO2)cc1 (single isomer, unassigned; 75b) | 6.2
20 | COC(CC(=O)CCc1ccccc1)Cc1ccccc1 (stereo not given) | 9.9
21 | Oc1ccccc1CCC1=NOC(Cc2ccc(F)cc2)C1 (single isomer, unassigned; 73b) | 11.1
22 | c1ccc(CCC2CC(c3ccccc3)=NO2)cc1 (single isomer, unassigned; 10a) | 22.8
23 | c1ccc(CCC2=NOC(Cc3cccc4ccccc34)C2)cc1 (single isomer, unassigned; 52a) | 34.1
24 | c1ccc(CCC2=NOC(Cc3ccccc3)C2)cc1 (single isomer, unassigned) | 68.4
25 | O=C(CC(O)CCc1ccccc1)c1ccccc1 (stereo not given) | 13
26 | COC(CC(=O)CCCc1ccccc1)Cc1ccccc1 (stereo not given) | 24.5
27 | CS(C)=C(C(=O)Cc1ccccc1)C(=O)c1ccccc1 | -1.2
28 | Oc1cccc(CCC2=NOC(Cc3ccccc3)C2)c1 (single isomer, unassigned) | 19.2
29 | Oc1cccc(CCC2=NOC(Cc3ccccc3)C2)c1 (stereo not given) | 15.7
30 | Fc1ccc(CC2CC(CCc3ccccc3)=NO2)cc1 (stereo not given) | 99.2
31 | COc1ccccc1CC(CC(=O)Cc1ccc2ccccc2c1)OC (single isomer, unassigned) | 0.3
32 | CS(C)=C(C(=O)CCc1ccccc1)C(=O)c1ccccc1 | -2.5
33 | O=C(CCc1ccccc1)CC(O)c1ccccc1 (single isomer, unassigned; 23a) | 78.8
34 | COc1ccc(CC(O)CC(=O)CCc2ccccc2)cc1 (single isomer, unassigned; 54b) | 1.3
35 | c1ccc(CCC2=NOC(CCc3ccccc3)C2)cc1 (single isomer, unassigned; 18b) | 43.9

Each compound was assayed against Estrogen receptor beta (Homo sapiens) (UniProt Q92731) (assay: Activation of human estrogen receptor beta expressed in HEK293 cells at 10 uM beta-galactosidase reporter gene assay relative to 3,17-beta-estradiol).
Type: cell-based
Summary of the method: as §3

Row | SMILES | Activity [%]
36 | COC(CC(=O)Cc1cccc2ccccc12)Cc1cccc2ccccc12 (single isomer, unassigned; 64b) | 0.4
37 | O=C(CCc1ccccc1)CC(=O)Cc1ccccc1 | 1.4
38 | COC(CC(=O)Cc1ccccc1)Cc1ccc2ccccc2c1 (racemic) | 4.7
39 | O=C(CCc1ccccc1)CC(O)Cc1ccccc1 (stereo not given) | 0.4
40 | O=C(CC(=O)Cc1ccccc1)Cc1ccccc1 | 0.1
41 | Oc1ccc(CCC2=NOC(Cc3ccc(F)cc3)C2)cc1 (single isomer, unassigned) | 28.4
42 | CS(C)=C(C(=O)Cc1ccccc1)C(=O)Cc1ccccc1 | -0.4
43 | c1ccc(CCC2=NOC(Cc3ccc4ccccc4c3)C2)cc1 (single isomer, unassigned; 53b) | 3.8
44 | Oc1ccc(CC2CC(CCc3ccccc3O)=NO2)cc1 (single isomer, unassigned; 75b) | 0.6
45 | COC(CC(=O)CCc1ccccc1)Cc1ccccc1 (stereo not given) | 1.3
46 | Oc1ccccc1CCC1=NOC(Cc2ccc(F)cc2)C1 (single isomer, unassigned; 73b) | -2.4
47 | c1ccc(CCC2CC(c3ccccc3)=NO2)cc1 (single isomer, unassigned; 10a) | 8.5
48 | c1ccc(CCC2=NOC(Cc3cccc4ccccc34)C2)cc1 (single isomer, unassigned; 52a) | 10.5
49 | c1ccc(CCC2=NOC(Cc3ccccc3)C2)cc1 (single isomer, unassigned) | 1.1
50 | O=C(CC(O)CCc1ccccc1)c1ccccc1 (stereo not given) | 15.4
51 | COC(CC(=O)CCCc1ccccc1)Cc1ccccc1 (stereo not given) | 30.4
52 | CS(C)=C(C(=O)Cc1ccccc1)C(=O)c1ccccc1 | 5.8
53 | Oc1cccc(CCC2=NOC(Cc3ccccc3)C2)c1 (single isomer, unassigned) | 6.7
54 | Oc1cccc(CCC2=NOC(Cc3ccccc3)C2)c1 (stereo not given) | -2.5
55 | Fc1ccc(CC2CC(CCc3ccccc3)=NO2)cc1 (stereo not given) | 11.2
56 | COc1ccccc1CC(CC(=O)Cc1ccc2ccccc2c1)OC (single isomer, unassigned) | 0.3
57 | CS(C)=C(C(=O)CCc1ccccc1)C(=O)c1ccccc1 | 3.3
58 | O=C(CCc1ccccc1)CC(O)c1ccccc1 (single isomer, unassigned; 23a) | 20.5
59 | COc1ccc(CC(O)CC(=O)CCc2ccccc2)cc1 (single isomer, unassigned; 54b) | 1.2
60 | c1ccc(CCC2=NOC(CCc3ccccc3)C2)cc1 (single isomer, unassigned; 18b) | -0.4
